Results reported in paper PMC9586281 (Proceedings of the National Academy of Sciences of the …, 2022).

How the values were obtained:
FOXP3:NFAT = settings: cited from earlier work
[1] = required plasmid transfection for cellular introduction; cited from earlier work
LZCC FOXP3 (T182-M337) = biological target: T1, LZCC FOXP3 (T182-M337) (Homo sapiens, UniProt Q9BZS1); assay: Fluorescence polarization analysis; type: binding; settings: FPA, 50 nM FITC-labeled peptide, 1× PBS pH 8, 1-15 min room temperature
T1 sequence (Q9BZS1 182-336 limits assumed): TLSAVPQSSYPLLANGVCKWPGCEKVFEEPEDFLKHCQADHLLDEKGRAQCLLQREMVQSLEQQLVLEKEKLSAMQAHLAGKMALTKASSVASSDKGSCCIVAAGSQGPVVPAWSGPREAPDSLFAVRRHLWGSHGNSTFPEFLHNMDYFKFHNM
How it was run: (§1)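 Solution-phase fluorescence polarization using recombinant truncated FOXP3 as the binding partner. Equilibrium binding constants were determined for stapled peptides and for their native unstapled peptide controls.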

ΔN FOXP3 (T182-P431) = biological target: T2, ΔN FOXP3 (T182-P431) (Homo sapiens, UniProt Q9BZS1); assay: Fluorescence polarization analysis; type: binding; settings: FPA, 50 nM FITC-labeled peptide, 1× PBS pH 8, 1-15 min room temperature
T2 sequence (Q9BZS1 182-431): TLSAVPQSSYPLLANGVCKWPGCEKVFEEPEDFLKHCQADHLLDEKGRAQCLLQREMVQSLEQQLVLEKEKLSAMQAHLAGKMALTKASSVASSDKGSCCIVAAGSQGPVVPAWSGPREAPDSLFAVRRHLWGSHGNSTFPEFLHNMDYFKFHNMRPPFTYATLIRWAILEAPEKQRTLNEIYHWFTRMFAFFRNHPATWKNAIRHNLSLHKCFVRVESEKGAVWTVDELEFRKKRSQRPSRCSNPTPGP
How it was run: as §1

[2] = system: Treg cell-mediated suppression of Tcon cell proliferation; assay: Ex vivo suppression assay; type: cell-based, mice; settings: Treg cells pretreated with peptide, 72 h coculture with Tcon cells

Row | Substance | Inhibition of FOXP3:NFAT (FOXP3:NFAT) | Cell permeability [1] | KD, LZCC FOXP3 (LZCC FOXP3 (T182-M337)) | KD, ΔN FOXP3 (ΔN FOXP3 (T182-P431)) | Inhibition of Treg cell-mediated suppression of target proliferation [2]
1 | FOXP3 393–403: nonstructured peptide spanning a loop domain and the Wing1 region of the FKH domain of FOXP3 (KCFVRVESEKG; UniProt Q9BZS1 393-403, looked up, fragment) | partially inhibit FOXP3:NFAT | not cell permeable | – | – | –
2 | FOXP3(229-259): native, unstapled peptide control of hFOXP3 residues 229-259 (RAQCLLQREMVQSLEQQLVLEKEKLSAMQAH; UniProt Q9BZS1 229-259, looked up, fragment) | – | – | no binding | no binding | no ability to prevent Treg cell–mediated suppression of Tcon cell proliferation
